Key:
Mus musculus [1] = assay: Toxicity in mouse assessed as suppression of locomotion at 0.1 mg/kg, ip measured for 5 mins; format: organism-based; conditions: in vivo
[2] = molecular target: T1, Alpha-1 adrenergic receptor (Mus musculus, UniProt P97714+P97717+P97718); assay: Displacement of [3H]prazosin from alpha1 adrenoceptor in C57BL/6 mouse hippocampal homogenates after 40 mins by liquid scintillation counting method
T1 sequence (P97714 whole entry): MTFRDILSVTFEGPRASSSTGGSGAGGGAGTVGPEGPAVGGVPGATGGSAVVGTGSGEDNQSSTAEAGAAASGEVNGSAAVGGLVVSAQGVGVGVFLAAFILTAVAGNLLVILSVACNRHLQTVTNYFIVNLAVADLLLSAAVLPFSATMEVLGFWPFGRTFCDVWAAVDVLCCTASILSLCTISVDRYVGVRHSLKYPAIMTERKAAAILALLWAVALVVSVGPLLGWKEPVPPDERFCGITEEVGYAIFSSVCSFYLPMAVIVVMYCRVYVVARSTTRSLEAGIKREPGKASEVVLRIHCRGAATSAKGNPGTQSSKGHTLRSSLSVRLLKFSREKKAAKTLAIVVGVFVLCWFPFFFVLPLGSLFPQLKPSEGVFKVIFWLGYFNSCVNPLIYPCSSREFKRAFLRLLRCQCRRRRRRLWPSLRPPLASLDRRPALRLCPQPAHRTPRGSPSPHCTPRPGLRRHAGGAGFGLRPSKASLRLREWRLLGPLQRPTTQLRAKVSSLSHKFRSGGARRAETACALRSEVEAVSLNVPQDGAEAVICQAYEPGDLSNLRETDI
T1 sequence (P97717 whole entry): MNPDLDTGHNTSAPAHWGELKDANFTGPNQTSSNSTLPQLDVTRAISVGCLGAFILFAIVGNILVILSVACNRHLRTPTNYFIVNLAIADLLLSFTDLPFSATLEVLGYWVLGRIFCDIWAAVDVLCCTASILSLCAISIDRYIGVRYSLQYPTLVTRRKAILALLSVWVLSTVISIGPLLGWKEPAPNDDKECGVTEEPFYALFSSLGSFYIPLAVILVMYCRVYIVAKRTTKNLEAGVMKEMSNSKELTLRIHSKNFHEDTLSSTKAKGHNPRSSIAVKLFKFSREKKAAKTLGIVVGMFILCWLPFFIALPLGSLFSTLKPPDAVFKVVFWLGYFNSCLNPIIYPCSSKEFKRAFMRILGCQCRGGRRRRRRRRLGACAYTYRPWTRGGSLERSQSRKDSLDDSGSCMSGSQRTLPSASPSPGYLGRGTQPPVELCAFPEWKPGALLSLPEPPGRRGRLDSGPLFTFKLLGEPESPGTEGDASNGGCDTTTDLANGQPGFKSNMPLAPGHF
T1 sequence (P97718 whole entry): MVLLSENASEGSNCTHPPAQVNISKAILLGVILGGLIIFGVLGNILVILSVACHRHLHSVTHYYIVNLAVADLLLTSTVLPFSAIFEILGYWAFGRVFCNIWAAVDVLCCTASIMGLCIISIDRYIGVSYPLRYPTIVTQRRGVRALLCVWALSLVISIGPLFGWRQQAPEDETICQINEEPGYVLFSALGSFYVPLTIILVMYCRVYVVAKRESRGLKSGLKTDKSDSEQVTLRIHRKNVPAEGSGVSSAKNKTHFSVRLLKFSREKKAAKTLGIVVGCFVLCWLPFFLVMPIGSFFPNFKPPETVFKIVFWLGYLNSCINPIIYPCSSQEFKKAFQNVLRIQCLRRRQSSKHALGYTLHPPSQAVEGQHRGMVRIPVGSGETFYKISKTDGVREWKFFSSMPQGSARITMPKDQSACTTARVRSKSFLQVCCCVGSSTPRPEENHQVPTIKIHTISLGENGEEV
Method in brief: (§1)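 Mouse hippocampal homogenate incubated with 1.5 nM [³H]prazosin and competing ligand across a concentration series. Bound radioligand was expressed as displacement relative to control. IC₅₀ was obtained from non-linear regression fitting of concentration-effect curves, and curve fits were compared with tamsulosin.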

Mus musculus [3] = assay: Anti-depressant-like activity in mouse assessed as time spent immobile at 3.2 mg/kg, ip administered 60 mins prior to testing measured for 6 mins by tail suspension test (reference value: 186.9 +/- 13.2 secs); format: functional
Mus musculus [4] = assay: Anti-depressant-like activity in mouse assessed as time spent immobile at 1 mg/kg, ip administered 60 mins prior to testing measured for 6 mins by tail suspension test (reference value: 186.9 +/- 13.2 secs); format: functional
Mus musculus [5] = assay: Anti-depressant-like activity in mouse assessed as time spent immobile at 0.1 mg/kg, ip administered 60 mins prior to testing measured for 6 mins by tail suspension test (reference value: 186.9 +/- 13.2 secs); format: functional
Mus musculus [6] = assay: Toxicity in mouse assessed as suppression of locomotion at 1 mg/kg, ip measured for 5 mins; format: organism-based; conditions: in vivo
Mus musculus [7] = assay: Toxicity in mouse assessed as suppression of locomotion at 10 mg/kg, ip measured for 5 mins; format: organism-based; conditions: in vivo
alpha1 adrenoceptor [8] = molecular target: T2, alpha1 adrenoceptor (Mus musculus, UniProt P97714+P97717+P97718); assay: Displacement of [3H]prazosin from alpha1 adrenoceptor in C57BL/6 mouse hippocampal homogenates assessed as remaining receptor bound [3H]prazosin levels at 0.001 uM after 40 mins by liquid scintillation counting method relative to control; conditions: probe [3H]prazosin, read-out: Activity; method in brief: as §1
T2 sequence (P97714 whole entry): T1 sequence (P97714 whole entry)
T2 sequence (P97717 whole entry): T1 sequence (P97717 whole entry)
T2 sequence (P97718 whole entry): T1 sequence (P97718 whole entry)

alpha1 adrenoceptor [9] = molecular target: T2, alpha1 adrenoceptor; assay: Displacement of [3H]prazosin from alpha1 adrenoceptor in C57BL/6 mouse hippocampal homogenates assessed as remaining receptor bound [3H]prazosin levels at 1 uM after 40 mins by liquid scintillation counting method relative to control; conditions: probe [3H]prazosin, read-out: Activity; method in brief: as §1
alpha1 adrenoceptor [10] = molecular target: T2, alpha1 adrenoceptor; assay: Displacement of [3H]prazosin from alpha1 adrenoceptor in C57BL/6 mouse hippocampal homogenates assessed as remaining receptor bound [3H]prazosin levels at 0.01 uM after 40 mins by liquid scintillation counting method relative to control; conditions: probe [3H]prazosin, read-out: Activity; method in brief: as §1
alpha1 adrenoceptor [11] = molecular target: T2, alpha1 adrenoceptor; assay: Displacement of [3H]prazosin from alpha1 adrenoceptor in C57BL/6 mouse hippocampal homogenates assessed as remaining receptor bound [3H]prazosin levels at 100 uM after 40 mins by liquid scintillation counting method relative to control; conditions: probe [3H]prazosin, read-out: Activity; method in brief: as §1
alpha1 adrenoceptor [12] = molecular target: T2, alpha1 adrenoceptor; assay: Displacement of [3H]prazosin from alpha1 adrenoceptor in C57BL/6 mouse hippocampal homogenates assessed as remaining receptor bound [3H]prazosin levels at 0.1 uM after 40 mins by liquid scintillation counting method relative to control; conditions: probe [3H]prazosin, read-out: Activity; method in brief: as §1
alpha1 adrenoceptor [13] = molecular target: T2, alpha1 adrenoceptor; assay: Displacement of [3H]prazosin from alpha1 adrenoceptor in C57BL/6 mouse hippocampal homogenates assessed as remaining receptor bound [3H]prazosin levels at 10 uM after 40 mins by liquid scintillation counting method relative to control; conditions: probe [3H]prazosin, read-out: Activity; method in brief: as §1
Mus musculus [14] = assay: Toxicity in mouse assessed as mortality at 10 mg/kg, ip measured for 5 mins; format: organism-based; conditions: in vivo
Method in brief: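 Mice were given an intraperitoneal injection of the compound, with D-22 dosed over 0.01–10.0 mg/kg and analogues at equivalent doses. Each mouse was placed at once in an infrared beam-break activity chamber. Beam breaks were counted per 5 min period over a four-hour session, and deaths at the 10 mg/kg dose were recorded in the locomotor dose groups.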

alpha1 adrenoceptor [15] = molecular target: T2, alpha1 adrenoceptor; assay: Displacement of [3H]prazosin from alpha1 adrenoceptor in C57BL/6 mouse hippocampal homogenates assessed as remaining receptor bound [3H]prazosin levels at 30 uM after 40 mins by liquid scintillation counting method relative to control; conditions: probe [3H]prazosin, read-out: Activity; method in brief: as §1
alpha1 adrenoceptor [16] = molecular target: T2, alpha1 adrenoceptor; assay: Displacement of [3H]prazosin from alpha1 adrenoceptor in C57BL/6 mouse hippocampal homogenates assessed as remaining receptor bound [3H]prazosin levels at 0.03 uM after 40 mins by liquid scintillation counting method relative to control; conditions: probe [3H]prazosin, read-out: Activity; method in brief: as §1
alpha1 adrenoceptor [17] = molecular target: T2, alpha1 adrenoceptor; assay: Displacement of [3H]prazosin from alpha1 adrenoceptor in C57BL/6 mouse hippocampal homogenates assessed as remaining receptor bound [3H]prazosin levels at 3 uM after 40 mins by liquid scintillation counting method relative to control; conditions: probe [3H]prazosin, read-out: Activity; method in brief: as §1
alpha1 adrenoceptor [18] = molecular target: T2, alpha1 adrenoceptor; assay: Displacement of [3H]prazosin from alpha1 adrenoceptor in C57BL/6 mouse hippocampal homogenates assessed as remaining receptor bound [3H]prazosin levels at 0.3 uM after 40 mins by liquid scintillation counting method relative to control; conditions: probe [3H]prazosin, read-out: Activity; method in brief: as §1
alpha1 adrenoceptor [19] = molecular target: T2, alpha1 adrenoceptor; assay: Displacement of [3H]prazosin from alpha1 adrenoceptor in C57BL/6 mouse hippocampal homogenates assessed as remaining receptor bound [3H]prazosin levels at 0.003 uM after 40 mins by liquid scintillation counting method relative to control; conditions: probe [3H]prazosin, read-out: Activity; method in brief: as §1
alpha1 adrenoceptor [20] = molecular target: T2, alpha1 adrenoceptor; assay: Displacement of [3H]prazosin from alpha1 adrenoceptor in C57BL/6 mouse hippocampal homogenates assessed as remaining receptor bound [3H]prazosin levels at 0.0001 uM after 40 mins by liquid scintillation counting method relative to control; conditions: probe [3H]prazosin, read-out: Activity; method in brief: as §1

| Structure (SMILES) | Activity (Mus musculus [1]) | IC50 [2] | Time (Mus musculus [3]) | Time (Mus musculus [4]) | Time (Mus musculus [5]) | Activity (Mus musculus [6]) | Activity (Mus musculus [7]) | activity at 40 min, 0.001 µM (alpha1 adrenoceptor [8]) | activity at 40 min, 1 µM (alpha1 adrenoceptor [9]) | activity at 40 min, 0.01 µM (alpha1 adrenoceptor [10]) | activity at 40 min, 100 µM (alpha1 adrenoceptor [11]) | activity at 40 min, 0.1 µM (alpha1 adrenoceptor [12]) | activity at 40 min, 10 µM (alpha1 adrenoceptor [13]) | Activity (Mus musculus [14]) | activity at 40 min, 30 µM (alpha1 adrenoceptor [15]) | activity at 40 min, 0.03 µM (alpha1 adrenoceptor [16]) | activity at 40 min, 3 µM (alpha1 adrenoceptor [17]) | activity at 40 min, 0.3 µM (alpha1 adrenoceptor [18]) | activity at 40 min, 0.003 µM (alpha1 adrenoceptor [19]) | activity at 40 min, 0.0001 µM (alpha1 adrenoceptor [20]) |
| --- | --- | --- | --- | --- | --- | --- | --- | --- | --- | --- | --- | --- | --- | --- | --- | --- | --- | --- | --- | --- |
| CCN1/C(=C/c2ccc3cc(Cl)ccc3[n+]2CC)C=Cc2ccccc21.[I-] | Non-Toxic | 577 nM | 140.4 s | 189.3 s | 189.2 s | Non-Toxic | Toxic | – | – | – | – | – | – | – | – | – | – | – | – | – |
| Cc1ccnc2ccccc12 | – | – | – | – | – | – | – | 100% | 8.3% | 26.3% | 0% | 2.7% | 3% | – | – | – | – | – | – | – |
| CCN1/C(=C/c2ccc3cc(OC)ccc3[n+]2CC)C=Cc2ccccc21.[I-] | Non-Toxic | – | 203.1 s | 135.7 s | 167.2 s | Non-Toxic | Toxic | 100% | 23% | 97% | 1.3% | 81% | 1.7% | Toxic | – | – | – | – | – | – |
| CCN1/C(=C/c2ccc3cc(I)ccc3[n+]2CC)C=Cc2ccccc21.[I-] | Non-Toxic | 711 nM | 167.6 s | 184.5 s | 183 s | Non-Toxic | Non-Toxic | 111% | 39.3% | 98.3% | 12.3% | 96% | -2.8% | – | -3% | 119% | 52% | 94% | 130% | 100% |
| CCN1/C(=C/c2ccc3ccccc3[n+]2CC)C=Cc2ccccc21.[I-] | Non-Toxic | 60 nM | 149.3 s | 185.8 s | – | Toxic | – | 92.8% | 16.6% | 81.2% | 13.3% | 44.6% | 12.6% | – | -5% | – | – | 8% | 84% | 100% |
| CCN1/C(=C/c2ccc3cc(Br)ccc3[n+]2CC)C=Cc2ccccc21.[I-] | Non-Toxic | – | 179 s | 190 s | 171.3 s | Non-Toxic | Toxic | 100% | 43.3% | 102% | 0% | 67.7% | 1.3% | Toxic | – | – | – | – | – | – |
| CCN1/C(=C/c2ccc3cc(F)ccc3[n+]2CC)C=Cc2ccccc21.[I-] | Non-Toxic | 348 nM | 113.5 s | 198.1 s | 185.5 s | Non-Toxic | Toxic | – | – | – | – | – | – | – | – | – | – | – | – | – |
| CC(C)[n+]1ccc(/C=C2/C=Cc3ccccc3N2C)c2ccccc21.O=C([O-])C(F)(F)F | Non-Toxic | 1066 nM | 170.3 s | 152.8 s | 198.3 s | Non-Toxic | Toxic | 100% | 52.3% | 97.3% | 3.3% | 89.7% | 6.7% | – | – | – | – | – | – | 100% |
| CCOc1ccccc1OCCN[C@H](C)Cc1ccc(OC)c(S(N)(=O)=O)c1 [TAMSULOSIN] | – | 1.8 nM | – | – | – | – | – | – | – | – | – | – | – | – | – | – | – | – | – | – |
| CN1/C(=C\c2cc[n+](C)c3ccccc23)C=Cc2ccccc21.O=C([O-])C(F)(F)F | Non-Toxic | – | 150 s | 165.3 s | 200.8 s | Non-Toxic | Toxic | – | – | – | – | – | – | Toxic | – | – | – | – | – | – |

— ChEMBL document CHEMBL4118073, “Evaluation of the antidepressant therapeutic potential of isocyanine and pseudoisocyanine analogues of the organic cation decynium-22” (Eur J Med Chem, 2017)
